Assay results as given in ChEMBL document CHEMBL1121836, “Effect of structural change on acute toxicity and antiinflammatory activity in a series of imidazothiazoles and thiazolobenzimidazoles” (J Med Chem, 1981).
Several values for one entry are separate records, joined by “and”; a condition that tells them apart may be missing. Equal values may be shown once.

Tests used:
Mus musculus [1] = assay: Compound was evaluated for the percent reduction of carrageenan induced edema in mice at dose of 10 mg/kg; format: functional
Mus musculus [2] = assay: Compound was evaluated for the percent reduction of carrageenan induced edema in mice at dose of 100 mg/kg; format: functional
Mus musculus [3] = assay: Compound was evaluated for the percent reduction of carrageenan induced edema in mice at dose of 30 mg/kg; format: functional
Mus musculus [4] = assay: Compound was evaluated for the percent reduction of carrageenan induced edema in mice at dose of 200 mg/kg; format: functional
[5] = (§1) Compound was evaluated for the toxicity in mice; format: organism-based; conditions: mouse, in vivo
Mus musculus [6] = assay: Compound was evaluated for the percent reduction of carrageenan induced edema in mice at dose of 40 mg/kg; format: functional
Mus musculus [7] = assay: Compound was evaluated for the percent reduction of carrageenan induced edema in mice at dose of 1 mg/kg; format: functional
Mus musculus [8] = assay: Compound was evaluated for the percent reduction of carrageenan induced edema in mice at dose of 25 mg/kg; format: functional
Mus musculus [9] = assay: Compound was evaluated for the percent reduction of carrageenan induced edema in mice at dose of 50 mg/kg; format: functional
Mus musculus [10] = species on record: Mus musculus; assay: as §1; format: organism-based; conditions: in vivo
Rattus norvegicus [11] = assay: Compound was evaluated in the developed adjuvant arthritis assay at a dose of 10 mg/kg for the percent reduction of carrageenan induced edema (LHF) on 21st day; format: functional
Outline: (§2)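 Rats received 0.1 mL heat-killed Mycobacterium tuberculosis suspension (3.5 mg/mL) into the left hind footpad on day 1. On day 20, animals with developed arthritis (all four paws swollen, tail and ears involved) were used. Oral gavage in 0.25% methylcellulose (0.005 mL/g) on days 20 and 22. Hind paw volumes were recorded daily on days 20–23. Mean group volume is expressed as percent change from day 20.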

Rattus norvegicus [12] = assay: Compound was evaluated in the developed adjuvant arthritis assay at a dose of 10 mg/kg for the percent reduction of carrageenan induced edema (LHF) on 22nd day; format: functional; outline: as §2
Rattus norvegicus [13] = assay: Compound was evaluated in the developed adjuvant arthritis assay at a dose of 10 mg/kg for the percent reduction of carrageenan induced edema (LHF) on 23rd day; format: functional; outline: as §2
Rattus norvegicus [14] = assay: Compound was evaluated in the developed adjuvant arthritis assay at a dose of 3 mg/kg for the percent reduction of carrageenan induced edema (LHF) on 22nd day; format: functional; outline: as §2
Rattus norvegicus [15] = assay: Compound was evaluated in the developed adjuvant arthritis assay at a dose of 3 mg/kg for the percent reduction of carrageenan induced edema (LHF) on 23rd day; format: functional; outline: as §2
Rattus norvegicus [16] = assay: Compound was evaluated in the developed adjuvant arthritis assay at a dose of 30 mg/kg for the percent reduction of carrageenan induced edema (LHF) on 21st day; format: functional; outline: as §2
Rattus norvegicus [17] = assay: Compound was evaluated in the developed adjuvant arthritis assay at a dose of 30 mg/kg for the percent reduction of carrageenan induced edema (LHF) on 22nd day; format: functional; outline: as §2
Rattus norvegicus [18] = assay: Compound was evaluated in the developed adjuvant arthritis assay at a dose of 30 mg/kg for the percent reduction of carrageenan induced edema (LHF) on 23rd day; format: functional; outline: as §2
Rattus norvegicus [19] = assay: Compound was evaluated in the developed adjuvant arthritis assay at a dose of 3 mg/kg for the percent reduction of carrageenan induced edema (LHF) on 21st day; format: functional; outline: as §2
Mus musculus [20] = assay: Percent analgesia in phenylquinone writhing assay at 100 mg/kg; format: functional
Outline: (§3)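 Groups of 10 male mice were dosed orally with compound dissolved or suspended in 0.25% methylcellulose (0.25 mL per mouse). After the designated interval they were challenged ip with 0.25 mL of 0.02% phenylquinone in aqueous ethanol (95:5). Read-out is the percentage of mice protected from writhing.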

Mus musculus [21] = assay: Percent analgesia in phenylquinone writhing assay at 30 mg/kg; format: functional; outline: as §3
Mus musculus [22] = assay: Percent analgesia in phenylquinone writhing assay at 300 mg/kg; format: functional; outline: as §3
Mus musculus [23] = species on record: Mus musculus; assay: Dose giving one-half of average maximal [40%] response in carrageenan assay; format: functional
Mus musculus [24] = species on record: Mus musculus; assay: Dose giving one-half of average maximal [40%] response in phenylquinone writhing assay; format: functional
[25] = (§4) Neurotoxic dose that causes minimal recognizable neurotoxicity in 50% of animals tested; format: toxicity, organism-based; conditions: mouse, in vivo; read-out: NTD50
Outline: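 NTD50 in mice is the oral or intraperitoneal dose causing minimal recognizable neurotoxicity in 50% of animals, judged by five end points, including a positional sense test (hind leg lowered over a table edge should be lifted back).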

Rattus norvegicus [26] = species on record: Rattus norvegicus; assay: (§5) Ulcerogenic dose that produced gastric lesions, ulcers and/or hemorrhage in 50% of the animals tested; format: functional, Stomach
Outline: (§6)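 Ten male Sprague–Dawley rats (ca. 160 g) were fasted 24 h with water available, then dosed po with compound or vehicle. At 4 h they were killed with CO2, and stomachs were opened along the greater curvature. A nonbiased observer scored ulcers, pitting or hemorrhagic spots. UD50 (lesions in 50% of animals) was determined by Litchfield–Wilcoxon.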

Mus musculus [27] = assay: Percent analgesia in phenylquinone writhing assay at 10 mg/kg; format: functional; outline: as §3
Mus musculus [28] = assay: Percent analgesia in phenylquinone writhing assay at 3 mg/kg; format: functional; outline: as §3
Mus musculus [29] = species on record: Mus musculus; assay: as §4; format: functional
Outline: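 Mice dosed orally or intraperitoneally; neurotoxicity scored on five end points, including a positional sense test in which a hind leg lowered over a table edge should be quickly lifted back to a normal position. NTD50 is the dose giving minimal recognizable neurotoxicity in 50% of animals tested.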

[30] = Lethal dose evaluated in NPP assay; format: toxicity, organism-based; conditions: mouse, in vivo
Mus musculus [31] = assay: Percent analgesia in phenylquinone writhing assay at 1 mg/kg; format: functional; outline: as §3
Mus musculus [32] = assay: Percent analgesia in phenylquinone writhing assay at 0.3 mg/kg; format: functional; outline: as §3
Mus musculus [33] = assay: Compound was evaluated for the percent reduction of carrageenan induced edema in mice at dose of 0.3 mg/kg; format: functional
Mus musculus [34] = assay: Compound was evaluated for the percent reduction of carrageenan induced edema in mice at dose of 1.0 mg/kg; format: functional
Mus musculus [35] = assay: Compound was evaluated for the percent reduction of carrageenan induced edema in mice at dose of 3.0 mg/kg; format: functional
Rattus norvegicus [36] = assay: Compound was evaluated in the developed adjuvant arthritis assay at a dose of 0.3 mg/kg for the percent reduction of carrageenan induced edema (LHF) on 22nd day; format: functional; outline: as §2
Rattus norvegicus [37] = assay: Compound was evaluated in the developed adjuvant arthritis assay at a dose of 0.3 mg/kg for the percent reduction of carrageenan induced edema (LHF) on 23rd day; format: functional; outline: as §2
Rattus norvegicus [38] = assay: Compound was evaluated in the developed adjuvant arthritis assay at a dose of 1 mg/kg for the percent reduction of carrageenan induced edema (LHF) on 21nd day; format: functional; outline: as §2
Rattus norvegicus [39] = assay: Compound was evaluated in the developed adjuvant arthritis assay at a dose of 1 mg/kg for the percent reduction of carrageenan induced edema (LHF) on 22nd day; format: functional; outline: as §2
Rattus norvegicus [40] = assay: Compound was evaluated in the developed adjuvant arthritis assay at a dose of 1 mg/kg for the percent reduction of carrageenan induced edema (LHF) on 23rd day; format: functional; outline: as §2
[41] = as §5; format: ADME, organism-based, Stomach; conditions: rat, in vivo; read-out: UD50 (the source's name); outline: as §6

O=S(=O)(C1=C(c2ccccc2)N2CCN=C2S1)c1ccccc1
Reduction (Mus musculus [1]): 10%
Reduction (Mus musculus [2]): 15%
Reduction (Mus musculus [3]): 6%

CCOC(=O)C1(O)CSC2=NC3CCCCC3N21 (stereo not drawn)
Reduction (Mus musculus [4]): 3%

CC1=C(C(=O)Nc2c(C)cc(C)cc2C)SC2=NCCN21
LD50 [5]: 60 mg/kg
Reduction (Mus musculus [6]): 11%

CC1=CSC2=NC(C)(C)CN12
LD50 [5]: 60 mg/kg
Reduction (Mus musculus [6]): 0%

CC1=C(C(=O)Nc2c(C)cc(C)cc2C)SC2=NC(C)CN21 (stereo not drawn)
LD50 [5]: 400 mg/kg
Reduction (Mus musculus [4]): 24%

CC1=C(C(=O)Nc2c(C)cc(C)cc2C)SC2=NC(C)(C)CN21
LD50 [5]: 60 mg/kg
Reduction (Mus musculus [6]): 3%

CC(C)(C)C1=CSC2=NC3CCCCC3N12 (stereo not drawn)
LD50 [5]: 20 mg/kg

CC1=C(C(=O)N2C(C)CCC2C)SC2=NCCN21 (stereo not drawn)
LD50 [5]: 240 mg/kg
Reduction (Mus musculus [4]): 20%

CC1=CSC2=NC3CCCCC3N12 (cis isomer)
LD50 [5]: 20 mg/kg
Reduction (Mus musculus [7]): 15%
Reduction (Mus musculus [8]): 57%
Reduction (Mus musculus [9]): 80%

CC1=CSC2=NC3CCCCC3N12 (trans isomer)
LD50 (Mus musculus [10]): 20 mg/kg
Reduction (Mus musculus [8]): 76%
Reduction (Mus musculus [9]): 100%
Reduction (Rattus norvegicus [11]): 10%
Reduction (Rattus norvegicus [12]): 18%
Reduction (Rattus norvegicus [13]): 19%
Reduction (Rattus norvegicus [14]): 2%
Reduction (Rattus norvegicus [15]): 2%
Reduction (Rattus norvegicus [16]): 10%
Reduction (Rattus norvegicus [17]): 19%
Reduction (Rattus norvegicus [18]): 18%
Reduction (Rattus norvegicus [19]): 0%

CC(=O)Oc1ccccc1C(=O)O [ASPIRIN]
Analgesia (Mus musculus [20]): 60%
Analgesia (Mus musculus [21]): 20%
Analgesia (Mus musculus [22]): 90%
ED50 (Mus musculus [23]): 70 mg/kg
ED50 (Mus musculus [24]): 85 mg/kg
TD50 [25]: 200 mg/kg
UD50 (Rattus norvegicus [26]): 27 mg/kg

CC(C)Cc1ccc(C(C)C(=O)O)cc1 (stereo not drawn) [IBUPROFEN]
Analgesia (Mus musculus [27]): 50%
Analgesia (Mus musculus [28]): 30%
Analgesia (Mus musculus [21]): 90%
NTD50 (Mus musculus [29]): 470 mg/kg
UD50 (Rattus norvegicus [26]): 60 mg/kg
LD50 [30]: > 1000 mg/kg

COc1ccc2c(c1)c(CC(=O)O)c(C)n2C(=O)c1ccc(Cl)cc1 [INDOMETHACIN]
Analgesia (Mus musculus [31]): 60%
Analgesia (Mus musculus [28]): 70%
Analgesia (Mus musculus [32]): 20%
ED50 (Mus musculus [23]): 1 mg/kg
ED50 (Mus musculus [24]): 1 mg/kg
LD50 [5]: 160 mg/kg
Reduction (Mus musculus [33]): 11%
Reduction (Mus musculus [34]): 22%
Reduction (Mus musculus [35]): 39%
NTD50 (Mus musculus [29]): 110 mg/kg
Reduction (Rattus norvegicus [36]): 21%
Reduction (Rattus norvegicus [37]): 13% and 19%
Reduction (Rattus norvegicus [38]): 21%
Reduction (Rattus norvegicus [39]): 29%
Reduction (Rattus norvegicus [40]): 29%
Reduction (Rattus norvegicus [14]): 25%
Reduction (Rattus norvegicus [15]): 35%
Reduction (Rattus norvegicus [19]): 17%
UD50 (Rattus norvegicus [26]): 6 mg/kg
LD50 [30]: 160 mg/kg

COc1ccc2cc([C@H](C)C(=O)O)ccc2c1 [NAPROXEN]
TD50 [25]: 370 mg/kg
UD50 (Rattus norvegicus [26]): 10 mg/kg

CCCCC1C(=O)N(c2ccccc2)N(c2ccccc2)C1=O [PHENYLBUTAZONE]
ED50 (Mus musculus [23]): 50 mg/kg
ED50 (Mus musculus [24]): 64 mg/kg
NTD50 (Mus musculus [29]): 690 mg/kg
UD50 (Rattus norvegicus [26]): 75 mg/kg
LD50 [30]: > 300 mg/kg

Cc1ccc(C(=O)c2ccc(CC(=O)O)n2C)cc1 [TOLMETIN]
Analgesia (Mus musculus [27]): 40%
Analgesia (Mus musculus [20]): 80%
Analgesia (Mus musculus [21]): 60%
ED50 (Mus musculus [23]): 20 mg/kg
ED50 (Mus musculus [24]): 22 mg/kg
NTD50 (Mus musculus [29]): >1000 mg/kg
TD50 [41]: 63 mg/kg
